From article PMC9673105 (Poultry Science, 2022)
Like-named read-outs stand apart in the source and are kept apart here.

Columns and labels:
[1] = system: hypothalamic neuropeptides; details: goldfish; ref Wong et al., 2013; cited from earlier work
zebrafish GALR2a = details: ref Kim et al., 2014, Cohen et al., 2020; cited from earlier work
zebrafish GALR2b = details: ref Kim et al., 2014, Cohen et al., 2020; cited from earlier work
Siberian sturgeon = details: ref Tian et al., 2020, cited from earlier work
GALR1 = details: ref Kim et al., 2014, cited from earlier work
[2] = system: hypothalamic neuropeptides; details: zebrafish; ref Zheng et al., 2017; cited from earlier work
goldfish = details: injection, ref Wong et al., 2013; cited from earlier work
mice = details: cited from earlier work
human GALR3 = details: ref Kim et al., 2014, Cohen et al., 2020; cited from earlier work
Xenopus GALR2b = details: ref Kim et al., 2014, Cohen et al., 2020; cited from earlier work
Xenopus GALR3 = details: ref Kim et al., 2014, Cohen et al., 2020; cited from earlier work
tilapia GALR2b = details: ref Kim et al., 2014, Cohen et al., 2020; cited from earlier work
POMC = assay: Hypothalamic POMC mRNA; type: in vivo; details: chicken
Summary of the method: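 3-wk-old male chicks, randomized into four groups (N ≥ 3), given test peptide intravenously at 10, 50 or 100 ng/g BW, or PBS as control. Hypothalami collected 6, 12 and 24 h post-injection. EvaGreen qRT-PCR with melting-curve and agarose-gel specificity checks. mRNA normalised to β-actin and expressed as fold of PBS group. One-way ANOVA with Dunnett's test.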

GALR2 = details: mouse; ref Lin et al., 2015; cited from earlier work
tilapia GALR2a = details: ref Kim et al., 2014, Cohen et al., 2020; cited from earlier work
[3] = system: hypothalamic neuropeptides; details: mouse; ref Lv et al., 2020; cited from earlier work
[4] = cited from earlier work
[5] = system: luteinizing hormone (LH) release; details: ewe; ref Lomet et al., 2020; cited from earlier work
human GALR2 = details: ref Kim et al., 2014, Cohen et al., 2020; cited from earlier work
[6] = system: hypothalamic neuropeptides; details: orange-spotted grouper; ref Li et al., 2016; cited from earlier work

For “SPX: Spexin, novel neuropeptide; mature peptide with 14 amino acid residues, of various species in cited literature”, the POMC expression [1] is given as “could elevate POMC expression”, the receptor activation (zebrafish GALR2a) is given as “could activate” and the receptor activation (zebrafish GALR2b) is given as “could activate”. For the same substance, the feed consumption (Siberian sturgeon; injection) was “observably decreased”, the feeding (Siberian sturgeon; intraperitoneal (IP) injection) was “feeding inhibition” and the receptor activation (GALR1; GALR1, Cohen et al., 2020) was “not GALR1”. For the same substance, the “activation of GALR1” value (GALR1) was “incompetent in activating GALR1”, the POMC expression [2] was “could elevate POMC expression” and the feed consumption (goldfish) was “observably decreased”. For the same substance, the feeding (mice; intraperitoneal (IP) injection, ref Lv et al., 2020, Wong et al., 2021b) was “feeding inhibition”, the feed intake (mice; peripheral, ref Lv et al., 2020) was “suppresses feed intake” and the receptor activation (human GALR3) was “could activate”. For the same substance, the receptor activation (Xenopus GALR2b) was “could activate”, the receptor activation (Xenopus GALR3) was “could activate” and the receptor activation (tilapia GALR2b) was “could activate”. The “POMC mRNA level (in words)” value (POMC) was “failed to change the mRNA level of POMC”, the “bowel movement via SPX-dependent GALR2 activation” value (GALR2) was “could enhance bowel movement” and the receptor activation (tilapia GALR2a) was “could activate”. For the same substance, the “POMC mRNA level” value [3] was “failed to change the mRNA level of POMC”, the body weight ([4]; rodents with diet-induced obesity, ref Walewski et al., 2014) was “lose weight” and the body weight ([4]; rodents, ref Kolodziejski et al., 2021) was “weight loss”. For the same substance, the “basal and KISS-induced luteinizing hormone (LH) release” value [5] was “does not impact”, the receptor activation (human GALR2) was “could activate” and the POMC expression [6] was “could elevate POMC expression”.
